Reference: ChEMBL document CHEMBL1138539, “Synthesis of new 2-(5-substituted-3-phenyl-2-pyrazolinyl)-1,3-thiazolino[5,4-b]quinoxaline derivatives and evaluation of their antiamoebic activity” (Eur J Med Chem, 2009)
Each block holds one compound with its values, some of them ahead of it.

Assays:
Entamoeba histolytica [1] = assay: Antiamnesic activity against Entamoeba histolytica HM-1:IMSS after 72 hrs by trypan blue exclusion method; type: functional, organism-based
Outline: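 Trophozoites grown in TYIS-33 medium and tested by microdilution; amoebae counted by haemocytometer, viability confirmed by trypan blue exclusion. Compounds in DMSO (1 mg/ml stock), two-fold serial dilutions, with medium blanks and untreated controls. After incubation, wells washed in warm 0.9% NaCl, methanol-fixed, eosin-stained, dye released in 0.1 N NaOH, OD 490 nm. IC50 from linear regression of % inhibition versus log dose.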

Entamoeba histolytica [2] = assay: Antiamoebic activity against Entamoeba histolytica HM-1:IMSS after 72 hrs by microdilution method
[3] = Cytotoxicity against human kidney epithelial cells after 44 hrs by MTT assay; type: ADME, cell-based; settings: Epithelial cell
[4] = Safety index, ratio of IC50 for human kidney epithelial cells to IC50 for Entamoeba histolytica HM-1:IMSS

Compound: Cc1ccc(/C=C/C(=O)c2ccccc2)cc1
IC50 (Entamoeba histolytica [1]): 2120 nM

IC50 (Entamoeba histolytica [2]): 2010 nM
Compound: O=C(/C=C/c1ccc(Cl)c(Cl)c1)c1ccccc1
IC50 [3]: > 50000 nM
selectivity ratio ([4]; human kidney epithelial cells): > 24.9

Compound: CC(C)c1ccccc1/C=C/C(=O)c1ccccc1
IC50 (Entamoeba histolytica [1]): 3480 nM
IC50 [3]: > 46000 nM
selectivity ratio ([4]; human kidney epithelial cells): > 13.2

IC50 (Entamoeba histolytica [2]): 2600 nM
Compound: O=C(/C=C/c1ccccc1Cl)c1ccccc1
IC50 [3]: > 50000 nM
selectivity ratio ([4]; human kidney epithelial cells): > 19.2

Compound: CCc1ccccc1/C=C/C(=O)c1ccccc1
IC50 (Entamoeba histolytica [1]): 1790 nM
IC50 [3]: > 50000 nM
selectivity ratio ([4]; human kidney epithelial cells): > 27.9

Compound: Cc1ccc(C2CC(c3ccccc3)=NN2C(N)=S)cc1 (stereo not given)
IC50 (Entamoeba histolytica [1]): 1580 nM
IC50 [3]: > 50000 nM
selectivity ratio ([4]; human kidney epithelial cells): > 31.7

Compound: Cc1ccc(C2CC(c3ccccc3)=NN2c2nc3nc4ccccc4nc3s2)cc1 (stereo not given)
IC50 (Entamoeba histolytica [1]; in the assay text read “Antiamoebic” for “Antiamnesic”): 300 nM
IC50 [3]: > 14000 nM
selectivity ratio ([4]; human kidney epithelial cells): > 46.4

IC50 (Entamoeba histolytica [2]): 3200 nM
Compound: Cc1cc(C)c(C2CC(c3ccccc3)=NN2c2nc3nc4ccccc4nc3s2)c(C)c1 (stereo not given)
IC50 [3]: > 35000 nM
selectivity ratio ([4]; human kidney epithelial cells): > 10.8

Compound: CCc1ccccc1C1CC(c2ccccc2)=NN1C(N)=S (stereo not given)
IC50 (Entamoeba histolytica [1]): 1610 nM
IC50 [3]: > 50000 nM
selectivity ratio ([4]; human kidney epithelial cells): > 31.1

IC50 (Entamoeba histolytica [2]): 230 nM
Compound: CC(C)c1ccccc1C1CC(c2ccccc2)=NN1C(N)=S (stereo not given)
IC50 [3]: > 50000 nM
selectivity ratio ([4]; human kidney epithelial cells): > 217

IC50 (Entamoeba histolytica [2]): 890 nM
Compound: Clc1cccc(C2CC(c3ccccc3)=NN2c2nc3nc4ccccc4nc3s2)c1Cl (stereo not given)
IC50 [3]: > 50000 nM
selectivity ratio ([4]; human kidney epithelial cells): > 56.2

IC50 (Entamoeba histolytica [2]): 1900 nM
Compound: Clc1ccccc1C1CC(c2ccccc2)=NN1c1nc2nc3ccccc3nc2s1 (stereo not given)
IC50 [3]: > 50000 nM
selectivity ratio ([4]; human kidney epithelial cells): > 26.3

Compound: c1ccc(C2=NN(c3nc4nc5ccccc5nc4s3)C(c3c[nH]c4ccccc34)C2)cc1 (stereo not given)
IC50 (Entamoeba histolytica [1]): 1290 nM
IC50 [3]: > 18000 nM
selectivity ratio ([4]; human kidney epithelial cells): > 14

IC50 (Entamoeba histolytica [2]): 170 nM
Compound: CC(C)c1ccccc1C1CC(c2ccccc2)=NN1c1nc2nc3ccccc3nc2s1 (stereo not given)
IC50 [3]: > 50000 nM
selectivity ratio ([4]; human kidney epithelial cells): > 294

Compound: O=C(/C=C/c1c[nH]c2ccccc12)c1ccccc1
IC50 (Entamoeba histolytica [1]): 1800 nM
IC50 [3]: > 44000 nM
selectivity ratio ([4]; human kidney epithelial cells): > 24.4

Compound: NC(=S)N1N=C(c2ccccc2)CC1c1c[nH]c2ccccc12 (stereo not given)
IC50 (Entamoeba histolytica [1]): 1770 nM
IC50 [3]: > 54000 nM
selectivity ratio ([4]; human kidney epithelial cells): > 30.5

IC50 (Entamoeba histolytica [2]): 2230 nM
Compound: NC(=S)N1N=C(c2ccccc2)CC1c1ccccc1Cl (stereo not given)
IC50 [3]: > 50000 nM
selectivity ratio ([4]; human kidney epithelial cells): > 22.4

IC50 (Entamoeba histolytica [2]): 1410 nM
Compound: Cc1cc(C)c(/C=C/C(=O)c2ccccc2)c(C)c1
IC50 [3]: > 50000 nM
selectivity ratio ([4]; human kidney epithelial cells): > 35.5

Compound: NC(=S)N1N=C(c2ccccc2)CC1c1ccccc1 (stereo not given)
IC50 (Entamoeba histolytica [1]): 1610 nM
IC50 [3]: > 50000 nM
selectivity ratio ([4]; human kidney epithelial cells): > 31.1

IC50 (Entamoeba histolytica [2]): 4370 nM
Compound: Cc1cc(C)c(C2CC(c3ccccc3)=NN2C(N)=S)c(C)c1 (stereo not given)
IC50 [3]: > 50000 nM
selectivity ratio ([4]; human kidney epithelial cells): > 11.4

Compound: c1ccc(C2=NN(c3nc4nc5ccccc5nc4s3)C(c3ccccc3)C2)cc1 (stereo not given)
IC50 (Entamoeba histolytica [1]): 1490 nM
IC50 [3]: > 50000 nM
selectivity ratio ([4]; human kidney epithelial cells): > 33.5

Compound: CCc1ccccc1C1CC(c2ccccc2)=NN1c1nc2nc3ccccc3nc2s1 (stereo not given)
IC50 (Entamoeba histolytica [1]): 1490 nM
IC50 [3]: > 50000 nM
selectivity ratio ([4]; human kidney epithelial cells): > 33.5

Compound: O=C(/C=C/c1ccccc1)c1ccccc1 [CHALCONE]
IC50 (Entamoeba histolytica [1]): 1700 nM
IC50 [3]: > 50000 nM
selectivity ratio ([4]; human kidney epithelial cells): > 29.4

IC50 (Entamoeba histolytica [2]): 1800 nM
Compound: Cc1ncc([N+](=O)[O-])n1CCO [METRONIDAZOLE]
IC50 [3]: > 100000 nM
selectivity ratio ([4]; epithelial cell): > 55.6
